Assay results taken from ChEMBL document CHEMBL1134439, “Radioiodinated styrylbenzenes and thioflavins as probes for amyloid aggregates” (J Med Chem, 2001).
“And” between values parts separate entries of the source, which are not always exact repeats. Equal entries are not always repeated.

Tests used:
Mus musculus [1] = test: Biodistribution was measured in mice heart 60 minutes after intravenous injection of [125I]-labeled styrylbenzene.; assay type: ADME, organism-based; settings: in vivo, 1 h
Outline: (§1)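 ICR mice (2-3 months old, 20-30 g) under ether anesthesia received 5-10 µCi ¹²⁵I tracer in 0.15 mL saline by tail-vein injection. Animals were killed by cardiac excision at set times post-injection. Organs were removed, weighed and γ-counted. Values are % dose per organ against diluted injectate aliquots, taking blood and muscle as 7% and 40% of body weight. Mean of 3-4 mice ± SD.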

Mus musculus [2] = test: Biodistribution was measured in mice kidney 30 minutes after intravenous injection of [125I]-labeled styrylbenzene.; assay type: ADME, organism-based; settings: in vivo, 0.5 h; outline: as §1
Mus musculus [3] = test: Biodistribution was measured in mice kidney 5 minutes after intravenous injection of [125I]-labeled styrylbenzene.; assay type: ADME, organism-based; settings: in vivo; outline: as §1
Mus musculus [4] = test: Biodistribution was measured in mice kidney 60 minutes after intravenous injection of [125I]-labeled styrylbenzene.; assay type: ADME, organism-based; settings: in vivo, 1 h; outline: as §1
Mus musculus [5] = test: Biodistribution was measured in mice liver 30 minutes after intravenous injection of [125I]-labeled styrylbenzene.; assay type: ADME, organism-based; settings: in vivo, 0.5 h; outline: as §1
Mus musculus [6] = test: Biodistribution was measured in mice liver 5 minutes after intravenous injection of [125I]-labeled styrylbenzene.; assay type: ADME, organism-based; settings: in vivo; outline: as §1
Mus musculus [7] = test: Biodistribution was measured in mice liver 60 minutes after intravenous injection of [125I]-labeled styrylbenzene.; assay type: ADME, organism-based; settings: in vivo, 1 h; outline: as §1
Mus musculus [8] = test: Biodistribution was measured in mice muscle 30 minutes after intravenous injection of [125I]-labeled styrylbenzene.; assay type: ADME, organism-based, Muscle tissue; settings: in vivo, 0.5 h; outline: as §1
Mus musculus [9] = test: Biodistribution was measured in mice muscle 5 minutes after intravenous injection of [125I]-labeled styrylbenzene.; assay type: ADME, organism-based, Muscle tissue; settings: in vivo; outline: as §1
Mus musculus [10] = test: Biodistribution was measured in mice muscle 60 minutes after intravenous injection of [125I]-labeled styrylbenzene.; assay type: ADME, organism-based, Muscle tissue; settings: in vivo, 1 h; outline: as §1
Mus musculus [11] = test: Biodistribution was measured in mice skin 30 minutes after intravenous injection of [125I]-labeled styrylbenzene.; assay type: ADME, organism-based, Zone of skin; settings: in vivo, 0.5 h; outline: as §1
Mus musculus [12] = test: Biodistribution was measured in mice skin 5 minutes after intravenous injection of [125I]-labeled styrylbenzene.; assay type: ADME, organism-based, Zone of skin; settings: in vivo; outline: as §1
Mus musculus [13] = test: Biodistribution was measured in mice skin 60 minutes after intravenous injection of [125I]-labeled styrylbenzene.; assay type: ADME, organism-based, Zone of skin; settings: in vivo, 1 h; outline: as §1
Mus musculus [14] = test: Biodistribution was measured in mice spleen 30 minutes after intravenous injection of [125I]-labeled styrylbenzene.; assay type: ADME, organism-based; settings: in vivo, 0.5 h
Outline: (§2)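 ICR mice (2-3 months old, 20-30 g) under ether anesthesia; 0.15 mL saline containing 5-10 µCi ¹²⁵I tracer injected into tail vein. Sacrifice by cardiac excision at set times; organs removed, weighed, γ-counted. Expressed as % dose per organ versus diluted aliquots of injectate. Mean of three or four mice ± SD.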

Mus musculus [15] = test: Biodistribution was measured in mice spleen 5 minutes after intravenous injection of [125I]-labeled styrylbenzene.; assay type: ADME, organism-based; settings: in vivo; outline: as §2
Mus musculus [16] = test: Biodistribution was measured in mice spleen 60 minutes after intravenous injection of [125I]-labeled styrylbenzene.; assay type: ADME, organism-based; settings: in vivo, 1 h; outline: as §2
Mus musculus [17] = test: Biodistribution was measured in mice blood 30 minutes after intravenous injection of [125I]-labeled styrylbenzene.; assay type: ADME, organism-based; settings: in vivo, 0.5 h; outline: as §1
Mus musculus [18] = test: Biodistribution was measured in mice blood 5 minutes after intravenous injection of [125I]-labeled styrylbenzene.; assay type: ADME, organism-based; settings: in vivo; outline: as §1
Mus musculus [19] = test: Biodistribution was measured in mice lung 30 minutes after intravenous injection of [125I]-labeled styrylbenzene.; assay type: ADME, organism-based; settings: in vivo, 0.5 h; outline: as §1
Mus musculus [20] = test: Biodistribution was measured in mice lung 5 minutes after intravenous injection of [125I]-labeled styrylbenzene.; assay type: ADME, organism-based; settings: in vivo; outline: as §1
Mus musculus [21] = test: Biodistribution was measured in mice lung 60 minutes after intravenous injection of [125I]-labeled styrylbenzene.; assay type: ADME, organism-based; settings: in vivo, 1 h; outline: as §1
Mus musculus [22] = test: Biodistribution was measured in mice brain 5 minutes after intravenous injection of [125I]-labeled styrylbenzene; assay type: ADME, organism-based; settings: in vivo; outline: as §1
Mus musculus [23] = test: Biodistribution was measured in mice brain 60 minutes after intravenous injection of [125I]-labeled styrylbenzene; assay type: ADME, organism-based; settings: in vivo, 1 h; outline: as §1
Mus musculus [24] = test: Biodistribution was measured in mice heart 30 minutes after intravenous injection of [125I]-labeled styrylbenzene.; assay type: ADME, organism-based; settings: in vivo, 0.5 h; outline: as §1
Mus musculus [25] = test: Biodistribution was measured in mice heart 5 minutes after intravenous injection of [125I]-labeled styrylbenzene.; assay type: ADME, organism-based; settings: in vivo; outline: as §1
Mus musculus [26] = test: Biodistribution was measured in mice blood 60 minutes after intravenous injection of [125I]-labeled styrylbenzene.; assay type: ADME, organism-based; settings: in vivo, 1 h; outline: as §1
Mus musculus [27] = test: Biodistribution was measured in mice brain 30 minutes after intravenous injection of [125I]-labeled styrylbenzene; assay type: ADME, organism-based; settings: in vivo, 0.5 h; outline: as §1
[28] = molecular target: T1, Amyloid-beta precursor protein (Homo sapiens, UniProt P05067); test: Inhibition constant for amyloid beta compared to [125I]TZDM
T1 sequence (P05067 whole entry): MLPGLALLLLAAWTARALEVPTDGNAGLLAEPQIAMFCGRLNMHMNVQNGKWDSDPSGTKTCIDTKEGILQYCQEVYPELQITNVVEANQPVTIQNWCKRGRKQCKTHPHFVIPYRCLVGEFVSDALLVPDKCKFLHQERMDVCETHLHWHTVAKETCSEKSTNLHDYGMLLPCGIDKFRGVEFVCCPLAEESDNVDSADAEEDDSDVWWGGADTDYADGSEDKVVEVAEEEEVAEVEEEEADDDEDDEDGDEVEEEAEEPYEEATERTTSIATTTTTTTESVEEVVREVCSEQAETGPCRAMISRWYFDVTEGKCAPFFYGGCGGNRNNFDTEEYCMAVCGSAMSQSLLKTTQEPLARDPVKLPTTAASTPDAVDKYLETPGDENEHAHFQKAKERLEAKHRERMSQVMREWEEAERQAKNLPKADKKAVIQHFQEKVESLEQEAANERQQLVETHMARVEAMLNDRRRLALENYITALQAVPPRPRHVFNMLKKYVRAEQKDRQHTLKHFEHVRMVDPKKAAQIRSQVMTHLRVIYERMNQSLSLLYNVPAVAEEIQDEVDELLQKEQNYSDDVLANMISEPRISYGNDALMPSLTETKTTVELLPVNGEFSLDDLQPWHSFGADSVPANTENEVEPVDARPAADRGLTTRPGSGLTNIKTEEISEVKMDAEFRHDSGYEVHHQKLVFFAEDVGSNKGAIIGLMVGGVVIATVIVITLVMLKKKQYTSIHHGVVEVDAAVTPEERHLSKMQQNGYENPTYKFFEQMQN
Outline: (§3)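 Aβ(1-40) or Aβ(1-42) aggregated at 0.5 or 0.25 mg/mL respectively in pH 7.4 buffer (10 mM sodium phosphate, 1 mM EDTA), 37 °C, 36-42 h with shaking. Competition against ¹²⁵I radioligand with fibrils 10-50 nM (final), 10% EtOH, 1 mL. Incubation 3 h room temperature. Bound ligand collected by GF/B filtration, γ-counted. Ki by nonlinear regression. Mean ± SEM, three experiments in duplicate.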

[29] = molecular target: T1, Amyloid-beta precursor protein; test: Inhibition constant for aggregates of amyloid beta compared to [125I]IMSB; outline: as §3

## COc1ccc(/C=C/c2ccc(/C=C/c3ccc(OC)c(C(=O)O)c3)c(I)c2)cc1C(=O)O
Mus musculus [1]
  Dose/organ: 0.12%
Mus musculus [2]
  Dose/organ: 0.46%
Mus musculus [3]
  Dose/organ: 1.31%
Mus musculus [4]
  Dose/organ: 0.23%
Mus musculus [5]
  Dose/organ: 24.47%
Mus musculus [6]
  Dose/organ: 47.85%
Mus musculus [7]
  Dose/organ: 6.14%
Mus musculus [8]
  Dose/organ: 1.82%
Mus musculus [9]
  Dose/organ: 3.16%
Mus musculus [10]
  Dose/organ: 1.3%
Mus musculus [11]
  Dose/organ: 1.44%
Mus musculus [12]
  Dose/organ: 1.56%
Mus musculus [13]
  Dose/organ: 1.02%
Mus musculus [14]
  Dose/organ: 0.07%
Mus musculus [15]
  Dose/organ: 0.17%
Mus musculus [16]
  Dose/organ: 0.03%
Mus musculus [17]
  Dose/organ: 5.19%
Mus musculus [18]
  Dose/organ: 22.52%
Mus musculus [19]
  Dose/organ: 0.31%
Mus musculus [20]
  Dose/organ: 0.89%
Mus musculus [21]
  Dose/organ: 0.16%
Mus musculus [22]
  Dose/organ: 0.14%
Mus musculus [23]
  Dose/organ: 0.02%
Mus musculus [24]
  Dose/organ: 0.18%
Mus musculus [25]
  Dose/organ: 0.43%
Mus musculus [26]
  Dose/organ: 2.17%
Mus musculus [27]
  Dose/organ: 0.03%
[28]
  Ki: > 1000 nM
[29]
  Ki: 0.17 nM and 0.8 nM
